In the library only some 1.6% were active in any assay of this set; here they are far more common.
STEP inh: STEP phosphatase inhibitors, primary screen, biochemical, fluorescence intensity, uHTS | recombinant STEP, OMFP fluorogenic substrate | inhibition, % at 20 µM | 360,000 tested, 0.25% active | Tyrosine-protein phosphatase non-receptor type 5 (Homo sapiens), P54829;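 active = inhibition at 20 µM, scaled per plate between control wells, above about 37%, limit read from the data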;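 also: 0% = DMSO with enzyme and substrate and 100% = substrate only without enzyme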
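System: STEP phosphatase, cell-free reaction; Buffer or medium: Bis-Tris pH 6.0 buffer with DTT, detergent; Incubation: 20 min at room temperature, dark; Measured by: fluorescence, 480/540 nm.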
Scp-1 inhibitor: Scp-1 phosphatase inhibitors, primary screen, biochemical, colorimetric, uHTS. Carboxy-terminal domain RNA polymerase II polypeptide A small phosphatase 1 (Homo …. Recombinant Scp1, phosphopeptide, malachite green phosphate absorbance. inhibition, % at 20 µM. AID 493091, 2011. 340,000 tested, 0.88% active;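 active = inhibition above about 50% at 20 µM, limit read from the data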;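 also: plate controls were DMSO wells with enzyme for no effect and wells lacking enzyme for full effect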
Target sequence (Q9GZU7 76-261 limits assumed): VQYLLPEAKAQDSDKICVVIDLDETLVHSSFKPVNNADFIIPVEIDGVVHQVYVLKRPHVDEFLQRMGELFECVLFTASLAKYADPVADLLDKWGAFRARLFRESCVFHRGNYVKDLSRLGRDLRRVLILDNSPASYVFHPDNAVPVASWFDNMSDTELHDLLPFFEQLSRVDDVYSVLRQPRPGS
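Incubation: 45 min enzyme reaction at room temperature / System: truncated SCP-1 phosphatase (76-261aa) / Reagent: Phospho 17-mer peptide substrate / Buffer or medium: Acidic Tris acetate buffer with magnesium and detergent / Signal: absorbance at 630 nm / Doses: one concentration, 20 µM, with 1.0% DMSO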
DNMT1 block: human DNMT1 methyltransferase inhibitors, primary screen, biochemical, molecular beacon, fluorescence, HinP1I cleavage, uHTS | 360,000 tested, 0.83% active | inhibition (reported as % activation of signal), % at 10 µM | DNA (cytosine-5)-methyltransferase 1 (Homo sapiens), P26358 | AID 588458, 2011; in the data active = inhibition above about 50%
LMPTP inh: LMPTP phosphatase inhibitors, primary screen, biochemical, fluorescence intensity, uHTS | Low molecular weight phosphotyrosine protein phosphatase (Homo sapiens), P24666 | recombinant LMPTP-A, OMFP fluorogenic substrate | inhibition, % at 20 µM | 360,000 tested, 0.22% active | AID 651560, 2012;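 active = compounds that cut the enzyme signal by at least half of the control window in the single-dose screen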;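 also: plate controls were DMSO wells with enzyme plus substrate for no effect and substrate without enzyme for full effect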
Target sequence (P24666 whole entry, looked up): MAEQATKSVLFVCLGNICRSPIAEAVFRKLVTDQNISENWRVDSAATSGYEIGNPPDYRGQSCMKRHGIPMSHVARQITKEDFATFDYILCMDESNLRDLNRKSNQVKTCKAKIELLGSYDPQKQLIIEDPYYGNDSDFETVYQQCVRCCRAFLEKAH
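Test system: LMPTP-A, protein tyrosine phosphatase of low molecular weight; Input: 0.625 nM enzyme; Incubation: 50 min dark incubation at room temperature; Signal: endpoint fluorescence intensity from OMFP dephosphorylation; Read-out basis: % inhibition versus control wells.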
SUMO1 PPI mod: modulators of SUMO1 protein-protein interactions, primary screen, biochemical, uHTS; Small ubiquitin-related modifier 1 (Homo sapiens), P63165; SUMO1 binding to a labelled peptide, TR-FRET, 1 h; inhibition, % at 20 µM; 360,000 tested, 0.33% active; AID 602429, 2012; in the data active = inhibition above about 37%
Target sequence (P63165 whole entry, looked up): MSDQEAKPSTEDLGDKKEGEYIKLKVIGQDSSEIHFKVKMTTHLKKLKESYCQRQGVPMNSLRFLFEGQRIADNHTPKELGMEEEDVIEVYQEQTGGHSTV
CFTR F508del cor: F508del CFTR correction, initial screen, CFBE line, single point; CFBE cells, YFP halide quenching; stimulated with forskolin plus potentiator P3; % fluorescence drop versus neutral controls; activity (quench increase), % at 7.58 µM; 350,000 tested, 0.36% active; AID 720511, 2013;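 active = mean added fluorescence quench of at least 8% versus neutral control, with both replicates also reaching 8%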;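 also: cells transiently co-express mutant CFTR-F508del with the halide-sensitive YFP; corrector assay measuring rescue of mutant channel to the surface after 24 h compound exposure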
Beacon interf DR: spectral interference with molecular beacon fluorescence, dose response, artefact control for DNMT1 inhibitor project, biochemical, fluorescent molecular beacon | shares compounds with DNMT1 block | spectral interference counter-screen | IC50, µM | 200 tested, under 10 active | AID 602382, 2012; call rule not given here
DNMT1 confirm: DNMT1 methyltransferase inhibitor retest, confirmation, biochemical, molecular beacon, fluorescence, single concentration; shares compounds with DNMT1 block; DNMT1 molecular beacon HinP1I cleavage; inhibition, % at 10 µM; 2,300 tested, 8% active; AID 602385, 2012;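 active = average inhibition of at least 30% in the single-concentration confirmation test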
DNMT1 interf: beacon fluorescence artifact counter-screen | activation (fluorescence interference), % at 10 µM | DNMT1 molecular beacon spectral interference counterscreen, fluorescence 485/520 | AID 602387 | shares compounds with DNMT1 block | 2,300 tested, 1% active;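 active = activation of at least 30% at 10 µM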;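 also: DNMT1 catalytic domain with a HinP1I cleavage step and a FAM/dabcyl DNA beacon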
An asterisk follows results filed as active; x = no result shown.

SMILES | STEP inh | Scp-1 inhibitor | DNMT1 block | LMPTP inh | SUMO1 PPI mod | CFTR F508del cor | DNMT1 confirm | DNMT1 interf | others
N=C1/C(=C\c2ccc(SCc3ccco3)o2)C(=O)N=C2SC=NN12 | 8 | 32 | 106* | 30 | 43* | x | 4 | 5
CCOc1cccc(C(=O)Nc2cccc(-c3nnc(-c4ccccc4)o3)c2)c1 | 2 | 0 | -1 | 4 | -1 | -2 | x | x
Cc1ccc(-n2cccc2/C=C2\C(=N)N3N=C(c4ccco4)SC3=NC2=O)cc1 | 63* | 97* | 87* | 44 | 104* | -1 | 5 | -7
COc1ccc(C(=O)Nc2ccccc2C(=O)Nc2cc(C)ccn2)cc1 | 10 | 7 | -9 | 1 | 2 | 1 | x | x
Cc1ccc(S(=O)(=O)N(C)C[C@H]2OCCCC[C@@H](C)Oc3ccc(NC(=O)Nc4ccccc4)cc3C(=O)N([C@@H](C)CO)C[C@H]2C)cc1 | x | x | x | x | x | -2 | x | x
CCOC(=O)c1c(N)n(CCOC(=O)c2cccs2)c2nc3ccccc3nc12 | 5 | 0 | 100* | 4 | 38 | x | 7 | 6
Cc1cccc(C)c1NC(=O)COc1ccc2c(C)c(Cc3ccccc3)c(=O)oc2c1C | 1 | -2 | 57* | 0 | 1 | 2 | 0 | -5
O=C(c1ccccc1)c1ccc2nc(-c3ccco3)c(-c3ccco3)nc2c1 | 9 | 66* | 101* | 75* | 52* | 4 | 1 | 2
O=C(O)c1ccccc1C(=O)OC1CCCC2CCCC21 (stereo not drawn) | 6 | 2 | 5 | 0 | 7 | -1 | x | x
O=C(O)c1ccccc1/C=N/NC(=O)c1cc(-c2ccco2)nc2ccccc12 | 5 | 77* | 91* | 33 | 57* | 0 | 38* | -1 | Beacon interf DR=>99
Oc1[nH]c2ccccc2c1N=Nc1c(F)c(F)c(Cl)c(F)c1F | -1 | -10 | -2 | -1 | -5 | 2 | x | x
COCCCn1c(C(=O)Nc2ccc3c(c2)OCO3)cc2c(=O)n3cccc(C)c3nc21 | 6 | x | 83* | 17 | 31 | 2 | 1 | -8
COc1cc2c(C#N)c(N3CCCCC3)nc(N)c2c(N)n1 | 6 | 1 | 65* | 9 | 52* | x | 8 | 9
O=C1N=c2ccccc2=C1c1sc(Nc2cccc(O)c2)nc1O | 12 | 20 | -4 | 16 | -1 | 0 | x | x
COc1ccc2c3c([nH]c2c1)[C@@H](CO)N(CC1CC1)CC31CCN(C(=O)c2ccccc2F)CC1 | x | x | x | x | x | 3 | x | x
Cc1ccc(-c2nc3cccnc3o2)cc1NC(=O)COc1ccc(C(C)(C)C)cc1 | 6 | 8 | -7 | 6 | 1 | x | x | x
Cc1ccc(-n2nc3ccc(NC(=O)c4cccc([N+](=O)[O-])c4C)cc3n2)cc1 | 1 | -1 | 63* | 2 | -1 | x | 4 | 3
CSc1nsc(/C=C/Nc2ccc(C(=O)O)cc2)c1C#N | 15 | 30 | 66* | 23 | 14 | -1 | 9 | 9
N#C/C(=C\c1ccc(-c2ccccc2Cl)o1)C(=O)Nc1nc2ccccc2s1 | 1 | -3 | 88* | 4 | 13 | x | 12 | -7
c1coc(-c2nc3ccccc3nc2-c2ccco2)c1 | 9 | 44 | 103* | 21 | 30 | -4 | 1 | 4
O=C(N/N=C/c1cccc(OC(=O)c2ccc3c(c2)OCO3)c1)c1cncc(Br)c1 | 2 | -2 | 3 | -1 | -3 | x | x | x
COC(=O)c1ccccc1NC(=O)c1cc2ncc(Br)cn2n1 | 7 | 40 | 68* | 5 | 1 | x | 0 | -4
N#Cc1ccc(-c2ccccc2)nc1SCC(=O)c1cc2ccccc2oc1=O | 2 | -6 | 70* | 2 | -1 | x | 1 | 5
O=C(/C=C/c1ccc2c(c1)OCO2)NCCS(=O)(=O)N1CCN(c2ccccc2)CC1 | 4 | x | 71* | 1 | 1 | -2 | 6 | 4
Cc1nc(CN(C)C(=O)c2ccccc2OC2CCN(S(C)(=O)=O)CC2)cs1 | -1 | -4 | 2 | -1 | -4 | 0 | x | x
SMILES | STEP inh | Scp-1 inhibitor | DNMT1 block | LMPTP inh | SUMO1 PPI mod | CFTR F508del cor | DNMT1 confirm | DNMT1 interf | others
O=C(Cc1ccccn1)NCC[C@@H]1CC[C@@H](NC(=O)CN2CCOCC2)[C@H](CO)O1 | x | x | x | x | x | -1 | x | x
C=CCC[C@@H](Cc1ccc(F)cc1)C(=O)OC[C@H](Cc1c[nH]c2ccccc12)NC(=O)[C@@H](CC=C)CC(=O)N[C@@H](CO)Cc1ccccc1 | -2 | -12 | 9 | 2 | 4 | -1 | x | x
O=C1C2CC=C(Cl)CC2C(=O)N1CCCCCCN1C(=O)C2CC=C(Cl)CC2C1=O (stereo not drawn) | 5 | 71* | 61* | 4 | 24 | x | 10 | 0
O=C(O)CCCCCN1C(=O)/C(=C\c2cn(-c3ccccc3)nc2-c2cccs2)SC1=S | 2 | 66* | 85* | 5 | 114* | 4 | 44* | -5 | Beacon interf DR=60*
COc1ccc(C(=O)Nc2ccccc2C(=O)Nc2cccc(C)n2)cc1 | -1 | 8 | 83* | 0 | 1 | 3 | 15 | 4
COCC(=O)N1CC(=O)N2[C@H](CO)[C@@H](c3ccc(C#CC4CC4)cc3)[C@H]2C1 | x | x | x | x | x | 1 | x | x
O=C(CCN1C(=O)/C(=C/c2ccco2)SC1=S)Nc1ccc(C(=O)O)c(O)c1 | 48* | 65* | 81* | 22 | 47* | x | 4 | 0
O=C(Nc1cccc(-c2nc3ncccc3o2)c1)c1cc2ccccc2o1 | -3 | 3 | 1 | 2 | -2 | x | x | x
Cc1csc(=O)n1CCC(=O)OCC(=O)NCc1ccc(Cl)cc1Cl | 1 | -4 | -2 | 0 | -6 | -1 | x | x
CC(=O)N(C)C[C@H]1Oc2cc(Br)ccc2S(=O)(=O)N([C@@H](C)CO)C[C@@H]1C | x | x | x | x | x | -1 | x | x
Cc1ccc(S(=O)(=O)N(C)C[C@@H]2Oc3c(NC(=O)C4CCOCC4)cccc3C(=O)N([C@@H](C)CO)C[C@@H]2C)cc1 | x | x | x | x | x | -2 | x | x

High-throughput results (PubChem)
